One may read the EC50 as the concentration at which the effect is half-maximal. Broadly, the CC50 is the concentration giving 50% cytotoxicity.

This note sets out measurements from ChEMBL document CHEMBL1649435, “The octadecyloxyethyl ester of (S)-9-[3-hydroxy-2-(phosphonomethoxy) propyl]adenine is a potent and selective inhibitor of hepatitis C virus replication in genotype 1A, 1B, and 2A replicons” (Antimicrob Agents Chemother, 2009).

Data set [1] has as its system Hepatitis C virus. Nature of the data set: Antiviral activity against HCV1B BM4-5 infected in human Huh7.5 cells assessed as decrease in intracellular viral RNA treated for 3 days measured 24 hrs after last dose by luciferase reporter gene-based […]. Particulars: genotype 1b BM4-5, Huh-7. It counts as functional, organism-based, Hepacivirus hominis. In outline: (§1)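 Huh-7.5.1 human hepatoma cells stably carried the BM4-5 FEO (genotype 1B) or SGR-JFH-1 FEO (genotype 2A) replicon, selected with 500 μg/ml G-418. Cells were seeded at 10,000 per well and incubated with compound up to 100 μM (0.3% DMSO final) for 48 to 72 h. Luciferase light units gave dose-response EC50s. Each condition was run in triplicate, with 3 or 4 experimental replicates.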

Data set [2] has as its system Hepatitis C virus. Put plainly: Antiviral activity against HCV2A SGR-JFH-1 infected in human Huh7.5 cells assessed as decrease in intracellular viral RNA treated for 3 days measured 24 hrs after last dose by luciferase reporter gene-based […]. The format is functional, organism-based, Hepacivirus hominis. As to conditions: genotype 2a SGR-JFH-1, Huh-7. In outline:
as §1
(In a reporter assay the amount or activity of a reporter protein is the signal.)

A short description of data set [3]: Cytotoxicity against human Huh7.5 cells administered for 3 days measured 24 hrs after last dose by neutral red dye uptake assay. It counts as cell-based, Huh-7.
Data set [4] in a line: Selectivity index, ratio of CC50 for human Huh7.5 cells to EC50 for HCV genotype 1B BM4-5 infected in human Huh7.5 cells. Details: species or system Huh-7. The essentials:
(§2)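 SI is CC50 divided by EC50, both from the same BM4-5 FEO (1B) or SGR-JFH-1 FEO (2A) replicon Huh-7.5.1 cultures. Cells (10,000 per well) got compound up to 100 μM (0.3% DMSO final) for 48 to 72 h. EC50 came from the luciferase read-out, CC50 from a fluorescent viability/death assay. Each condition was run in triplicate.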

Data set [5] can be described thus: Selectivity index, ratio of CC50 for human Huh7.5 cells to EC50 for HCV genotype 2A SGR-JFH-1 infected in human Huh7.5 cells. On the set-up: species or system Huh-7. In outline: as §2

For `CCCCCCCCCCCCCCCCCCOCCOP(=O)(O)CO[C@@H](CO)Cn1cnc2c(N)ncnc21`, the EC50 in the data set on Hepatitis C virus [1] was found to be 7 µM; in the data set with Hepatitis C virus [2] it was 26.7 µM. The compound further showed a CC50 at 72 h in data set [3] of over 100 µM. Also, the results for the “Selectivity Index” value in data set [4] and in data set [5] were over 14 and over 4, respectively.

As to `Nc1ncnc2c1ncn2C[C@H](CO)OCP(=O)(O)O`, the EC50 in the data set with Hepatitis C virus [1] and in the data set with Hepatitis C virus [2] was over 100 µM each time. Also, the CC50 at 72 h in data set [3] is over 100 µM.

For `CCCCCCCCCCCCCCCCOCCCOP(=O)(O)CO[C@@H](CO)Cn1cnc2c(N)ncnc21`, the EC50 in the data set with Hepatitis C virus [1] is 6.71 µM; with Hepatitis C virus [2], 41 µM. Also, the CC50 at 72 h in data set [3] was over 100 µM. For the same compound, the “Selectivity Index” value in data set [4] is listed as over 15; in data set [5] it was over 2.

For the compound `Nc1ncnc2c1ncn2C[C@@H](CO)OCP(=O)(O)O`, the EC50 with Hepatitis C virus [1] and in the data set with Hepatitis C virus [2] was over 100 µM throughout. This compound also returned a CC50 at 72 h in data set [3] of over 100 µM.

For `CCCCCCCCCCCCCCCCOCCCOP(=O)(O)CO[C@H](CO)Cn1cnc2c(N)ncnc21`, the EC50 in the data set on Hepatitis C virus [1] worked out at 2.02 µM; with Hepatitis C virus [2] it was 6.5 µM. In addition, it took 85.3 µM to reach half-maximal cytotoxicity in data set [3] (CC50 at 72 h). The “Selectivity Index” value in data set [4] was 42; in data set [5], 13.

`CCCCCCCCCCCCCCCCCCOCCOP(=O)(O)CO[C@H](CO)Cn1cnc2c(N)ncnc21`: the EC50 with Hepatitis C virus [1] turned out to be 1.31 µM; in the data set with Hepatitis C virus [2] it was 0.69 µM. The compound also yielded a CC50 at 72 h in data set [3] of 35.6 µM. Moreover, the figures for the “Selectivity Index” value in data set [4] and in data set [5] were 27 and 52, respectively.
